Assay [1] deals with PC-3. Description: Cytotoxicity against human PC3 cells after 24 hrs in absence of GSH-OEt by MTT assay. It counts as functional, cell-based. The settings on record: PC-3, 24 h. In a few lines: (§1)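 24 h MTT exposure (0.04–40.92 µM in 0.1% DMSO), with or without co-treatment with GSH ethyl ester (15 mM) to gauge the ROS contribution. MTT was 0.5 mg/mL for 3 h, with formazan dissolved in DMSO and absorbance at 595 nm expressed as % of control. Triplicate, repeated at least three times.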
Background: Tetrazolium assays rely on reduction of a dye to a coloured formazan, in cell work by metabolically active cells.

Assay [2] concerns PC-3. Description: Cytotoxicity against human PC3 cells after 24 hrs in presence of GSH-OEt by MTT assay. The class given is functional, cell-based. The settings on record: PC-3, 24 h. The method, boiled down:
as §1

In assay [3] the test system is MDA-MB-435. In words: Antiproliferative activity against human MDA-MB-435 cells after 72 hrs by MTT assay. It counts as functional, cell-based. The settings on record: MDA-MB-435, 72 h. The method, boiled down: (§2)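 MTT reduction: cancer lines plated at 0.7×10^5 to 0.3×10^6 cells/well, V79 and L929 fibroblasts at 0.5×10^5 cells/well. Compounds in DMSO (0.1%) were given for 24 h at 0.04–40.92 µM or 72 h at 0.04–8.19 µM. Fresh medium with 0.5 mg/mL MTT was added for 3 h, then formazan was dissolved in DMSO and read at 595 nm as % of control. IC50 came from nonlinear regression with 95% CI. Doxorubicin (0.001–1.06 µM) was the positive control. Triplicate, ≥3 repeats.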

The test system of assay [4] is SF-295. Description: Cytotoxicity against human SF295 cells after 24 hrs in presence of GSH-OEt by MTT assay. It counts as functional, cell-based. Particulars: SF-295, 24 h. In a few lines: as §1
For assay [5], the system named is L929. Description: Cytotoxicity against mouse L929 cells after 24 hrs in presence of GSH-OEt by MTT assay. It counts as cell-based. Particulars: L929, 24 h. In a few lines:
as §1

In assay [6] the test system is SF-295. Description: Antiproliferative activity against human SF295 cells after 72 hrs by MTT assay. The class given is functional, cell-based. Particulars: SF-295, 72 h. In a few lines: as §2
The test system of assay [7] is HCT-116. In words: Cytotoxicity against human HCT116 cells after 24 hrs in absence of GSH-OEt by MTT assay. Particulars: HCT-116, 24 h. The class given is functional, cell-based. The method, boiled down: as §1
Assay [8] has as its system HCT-116. In words: Antiproliferative activity against human HCT116 cells after 72 hrs by MTT assay. Particulars: HCT-116, 72 h. It counts as functional, cell-based. The method, boiled down: as §2
Assay [9] concerns SW-620. Description: Antiproliferative activity against human SW620 cells after 72 hrs by MTT assay. It counts as functional, cell-based. The settings on record: SW-620, 72 h. The method, boiled down:
as §2

In assay [10] the test system is L929. In words: Cytotoxicity against mouse L929 cells after 24 hrs in absence of GSH-OEt by MTT assay. It counts as cell-based. Particulars: L929, 24 h. In a few lines:
as §1

The subject of assay [11] is L929. Description: Antiproliferative activity against mouse L929 cells after 72 hrs by MTT assay. The class given is cell-based. Particulars: L929, 72 h. The method, boiled down: as §2
The test system of assay [12] is PC-3. In words: Antiproliferative activity against human PC3 cells after 72 hrs by MTT assay. It counts as functional, cell-based. The settings on record: PC-3, 72 h. In a few lines:
as §2

Assay [13] has as its system SF-295. Description: Cytotoxicity against human SF295 cells after 24 hrs in absence of GSH-OEt by MTT assay. Particulars: SF-295, 24 h. It counts as functional, cell-based. In a few lines:
as §1

Assay [14] deals with V79. In words: Antiproliferative activity against chinese hamster V79 cells after 72 hrs by MTT assay. It counts as cell-based. The settings on record: Cricetulus griseus, V79, 72 h. The method, boiled down: as §2
Assay [15] relates to HCT-116. In words: Cytotoxicity against human HCT116 cells after 24 hrs in presence of GSH-OEt by MTT assay. It counts as functional, cell-based. Particulars: HCT-116, 24 h. The method, boiled down: as §1

The term IC50 denotes the concentration at which inhibition is half-maximal. Regarding `CC1(C)CC(n2cc(CNc3ccc4n3[B-](F)(F)[N+]3=C(Cl)C=CC3=C4c3ccccc3)nn2)C2=C(O1)C(=O)c1ccccc1C2=O` (stereo unspecified), the 50% inhibitory concentration (IC50) in assay [1] was over 40 µM; in [2], over 40 µM; in assay [3], over 7.83 µM; in assay [4] it was over 40 µM; in [5] it was over 40 µM; in assay [6], over 7.83 µM. Besides, the concentration for half-maximal inhibition (IC50) was over 40 µM in [7]; over 7.83 µM in assay [8]; over 7.83 µM in assay [9]; over 40 µM in assay [10]; over 7.83 µM in assay [11]; over 7.83 µM in assay [12]. For the same molecule, the 50% inhibitory concentration (IC50) was over 40 µM in [13], over 7.83 µM in assay [14] and over 40 µM in [15].
Turning to `COc1cccc2c1C(=O)c1c(O)c3c(c(O)c1C2=O)C[C@@](O)(C(=O)CO)C[C@@H]3O[C@H]1C[C@H](N)[C@H](O)[C@H](C)O1` [DOXORUBICIN], the IC50 in assay [3] came to 0.94 µM; in [6], 0.45 µM; in assay [9], 0.29 µM; in [11], 0.22 µM; in assay [12] it was 0.05 µM; in assay [14], 0.25 µM.

Values taken from ChEMBL document CHEMBL4043182, “On the synthesis of quinone-based BODIPY hybrids: New insights on antitumor activity and mechanism of action in cancer cells” (Bioorg Med Chem Lett, 2017).
